Measurements from ChEMBL document CHEMBL1151755, “Crystal structure of the peroxisome proliferator-activated receptor gamma (PPARgamma) ligand binding domain complexed with a novel partial agonist: a new region of the hydrophobic pocket could be exploited for drug design” (J Med Chem, 2008).
Calls of active or inactive are those of the source. The calls are words filed in the database; no cut-off is given here.

What was measured:
Format in all cases: cell-based
Conditions in all cases: HepG2
[1] = molecular target: T1, Thyroid hormone receptor alpha (Homo sapiens) (UniProt P10827); test: Increase in transcriptional activity of TRalpha ligand binding domain expressed in human Hep G2 cells co-transfected with Gal4-DBD by luciferase reporter gene assay
T1 sequence (whole entry): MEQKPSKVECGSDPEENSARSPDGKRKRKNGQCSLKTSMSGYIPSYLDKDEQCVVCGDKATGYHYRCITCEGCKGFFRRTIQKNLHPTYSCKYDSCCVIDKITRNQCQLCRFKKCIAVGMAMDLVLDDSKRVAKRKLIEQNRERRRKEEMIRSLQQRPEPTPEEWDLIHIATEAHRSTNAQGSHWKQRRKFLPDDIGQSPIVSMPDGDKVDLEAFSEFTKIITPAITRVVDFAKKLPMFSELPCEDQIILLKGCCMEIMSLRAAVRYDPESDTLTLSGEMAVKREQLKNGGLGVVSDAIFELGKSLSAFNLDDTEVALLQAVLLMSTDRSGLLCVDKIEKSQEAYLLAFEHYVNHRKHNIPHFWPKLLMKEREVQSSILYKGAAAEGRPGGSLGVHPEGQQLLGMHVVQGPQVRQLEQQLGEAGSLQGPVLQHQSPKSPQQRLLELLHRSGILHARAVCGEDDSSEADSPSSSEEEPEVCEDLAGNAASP
Procedure, shortened: (§1)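 HepG2 cells transfected for 4 h by calcium phosphate coprecipitation with 100 ng pGal4UAS-luciferase, 50 ng Gal4-LBD receptor vector and 300 ng CMV-β-galactosidase plasmid for normalization. Cells were washed in PBS, then refed with serum-free DMEM/F-12 containing penicillin/streptomycin and compound or 0.1% ethanol vehicle for 20 h. Luciferase read-out was normalized to β-galactosidase. Experiments were repeated at least three times.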

[2] = molecular target: T2, Retinoic acid receptor alpha (Homo sapiens) (UniProt P10276); test: Increase in transcriptional activity of RARalpha ligand binding domain expressed in human Hep G2 cells co-transfected with Gal4-DBD by luciferase reporter gene assay; procedure, shortened: as §1
T2 sequence (whole entry): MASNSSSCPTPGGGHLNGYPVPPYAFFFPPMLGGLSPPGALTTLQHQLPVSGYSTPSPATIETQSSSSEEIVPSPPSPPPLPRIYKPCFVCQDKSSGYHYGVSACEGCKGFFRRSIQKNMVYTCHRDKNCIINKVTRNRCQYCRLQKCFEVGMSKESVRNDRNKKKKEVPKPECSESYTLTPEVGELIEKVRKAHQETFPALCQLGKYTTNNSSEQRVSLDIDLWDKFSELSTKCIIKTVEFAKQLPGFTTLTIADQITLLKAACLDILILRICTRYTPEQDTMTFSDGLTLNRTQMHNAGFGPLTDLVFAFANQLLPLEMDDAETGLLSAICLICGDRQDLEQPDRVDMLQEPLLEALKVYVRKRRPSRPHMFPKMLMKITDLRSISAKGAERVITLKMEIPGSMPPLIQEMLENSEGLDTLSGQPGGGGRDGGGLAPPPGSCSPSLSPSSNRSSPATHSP

[3] = molecular target: T3, Hepatocyte nuclear factor 4-alpha (Homo sapiens) (UniProt P41235); test: Increase in transcriptional activity of HNF-4alpha ligand binding domain expressed in human Hep G2 cells co-transfected with Gal4-DBD by luciferase reporter gene assay; procedure, shortened: as §1
T3 sequence (whole entry): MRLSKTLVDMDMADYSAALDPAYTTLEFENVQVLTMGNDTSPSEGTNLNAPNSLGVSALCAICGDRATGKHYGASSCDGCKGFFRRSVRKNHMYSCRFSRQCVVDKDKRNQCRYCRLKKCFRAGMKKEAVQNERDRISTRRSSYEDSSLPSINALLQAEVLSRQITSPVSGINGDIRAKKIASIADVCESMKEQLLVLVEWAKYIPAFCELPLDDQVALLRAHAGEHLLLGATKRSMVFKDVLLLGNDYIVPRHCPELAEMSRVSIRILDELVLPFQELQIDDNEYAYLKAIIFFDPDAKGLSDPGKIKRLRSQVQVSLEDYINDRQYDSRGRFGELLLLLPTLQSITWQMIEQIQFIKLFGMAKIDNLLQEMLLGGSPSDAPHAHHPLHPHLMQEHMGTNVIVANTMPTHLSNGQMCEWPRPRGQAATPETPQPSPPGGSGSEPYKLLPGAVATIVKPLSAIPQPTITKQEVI

[4] = molecular target: Nuclear receptor subfamily 4 group A member 2 (Homo sapiens) (UniProt P43354); test: Increase in transcriptional activity of Nurr1 ligand binding domain expressed in human Hep G2 cells co-transfected with Gal4-DBD by luciferase reporter gene assay; procedure, shortened: as §1
Chain of Nuclear receptor subfamily 4 group A member 2 (Homo sapiens) (P43354 whole entry, the tested form may be a part): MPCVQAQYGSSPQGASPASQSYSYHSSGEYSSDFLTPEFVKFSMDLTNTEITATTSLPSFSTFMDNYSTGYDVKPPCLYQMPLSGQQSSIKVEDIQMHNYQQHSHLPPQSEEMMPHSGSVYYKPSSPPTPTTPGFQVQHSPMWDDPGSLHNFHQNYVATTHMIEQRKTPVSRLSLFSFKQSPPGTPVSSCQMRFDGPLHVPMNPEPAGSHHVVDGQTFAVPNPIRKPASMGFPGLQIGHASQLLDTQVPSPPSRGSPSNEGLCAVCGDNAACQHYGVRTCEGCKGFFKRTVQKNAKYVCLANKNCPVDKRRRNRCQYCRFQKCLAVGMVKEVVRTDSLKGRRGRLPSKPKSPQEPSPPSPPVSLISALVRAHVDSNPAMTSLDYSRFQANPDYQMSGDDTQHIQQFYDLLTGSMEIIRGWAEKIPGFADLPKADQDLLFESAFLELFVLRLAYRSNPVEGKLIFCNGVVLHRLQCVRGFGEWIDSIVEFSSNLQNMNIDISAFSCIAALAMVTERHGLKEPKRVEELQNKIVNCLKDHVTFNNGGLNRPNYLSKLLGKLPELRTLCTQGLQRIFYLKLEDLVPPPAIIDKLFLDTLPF

[5] = molecular target: T4, Peroxisome proliferator-activated receptor alpha (Mus musculus) (UniProt P23204); test: Agonist activity at mouse PPARalpha ligand binding domain expressed in human Hep G2 cells co-transfected with Gal4-DBD by luciferase reporter gene assay relative to Wy 14,643
T4 sequence (whole entry): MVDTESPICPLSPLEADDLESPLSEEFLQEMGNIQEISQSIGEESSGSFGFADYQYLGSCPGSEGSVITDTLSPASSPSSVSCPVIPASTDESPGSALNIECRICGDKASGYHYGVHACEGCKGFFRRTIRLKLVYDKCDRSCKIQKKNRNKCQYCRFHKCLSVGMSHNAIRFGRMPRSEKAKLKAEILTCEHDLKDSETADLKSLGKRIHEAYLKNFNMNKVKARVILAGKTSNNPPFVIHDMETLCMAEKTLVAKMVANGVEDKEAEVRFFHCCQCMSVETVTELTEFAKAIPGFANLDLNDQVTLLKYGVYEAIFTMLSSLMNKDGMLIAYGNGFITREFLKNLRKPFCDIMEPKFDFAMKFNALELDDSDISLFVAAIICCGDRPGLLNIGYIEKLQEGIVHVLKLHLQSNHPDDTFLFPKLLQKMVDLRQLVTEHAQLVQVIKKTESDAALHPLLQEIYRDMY
Procedure, shortened: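 HepG2 cells received the Gal4-receptor LBD construct (50 ng), pGal4UAS-luciferase (100 ng) and pCMVβ (300 ng) by calcium phosphate coprecipitation for 4 h. They were then treated in serum-free DMEM/F-12 with ligand or 0.1% ethanol for 20 h. Luciferase was normalized to β-galactosidase, and efficacy was expressed as percent of the Wy 14,643 maximum (100%). Values are mean ± SEM of 3–5 experiments in triplicate.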

Activity [1]	Activity [2]	Activity [3]	Activity [4]	Activity [5]	Efficacy [5] [%]	SMILES
inactive	inactive	inactive	inactive	inactive		O=C(O)[C@@H](Cc1ccccc1)Oc1ccc(-c2ccccc2)cc1
inactive	inactive	inactive	inactive		120	O=C(O)[C@H](Cc1ccccc1)Oc1ccc(-c2ccccc2)cc1
